# Measured values reported in ChEMBL document CHEMBL3526055, “Human metabolism of lapatinib, a dual kinase inhibitor: implications for hepatotoxicity” (Drug Metab Dispos, 2012).
# Legend:
# Format in all cases: ADME, organism-based
# [1] = Drug level in healthy human feces treated with [14C]lapatinib at 250 mg, po administered as single dose by LC-MS/MS method; conditions: in vivo
# Plasma [2] = test: Drug level in healthy human plasma treated with [14C]lapatinib at 250 mg, po administered as single dose by LC-MS/MS method; conditions: in vivo
# Outline: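 Healthy volunteers (n=6) received a single 250 mg oral aqueous suspension of unlabeled plus [14C]-drug (89.1 μCi), fasted 10 h predose to ~4 h postdose. Samples were collected for 168 h. Plasma was extracted from 25 µl by protein precipitation with an isotope-labeled internal standard and quantified by validated LC/MS/MS over 5 to 5000 ng/ml. Medians were reported.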
# [3] = Total drug recovery in healthy female human at 250 mg, po administered as single dose; conditions: in vivo, read-out: Drug recovery
# Outline: (§1)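 Six healthy subjects (3 male, 3 female) received a single 250 mg oral [14C] suspension. Urine was collected in intervals and faeces were collected up to 168 h postdose. Faeces were homogenized as a water slurry and triplicate ~0.2 g aliquots combusted. Urine and plasma were counted directly by LSC with quench and background correction. Results are reported as median % of dose.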
# [4] = Drug recovery in healthy human urine at 250 mg, po administered as single dose after 0 to 144 hrs; conditions: read-out: Drug recovery; outline: as §1
# [5] = Drug recovery in healthy human urine at 250 mg, po administered as single dose after 0 to 48 hrs; conditions: read-out: Drug recovery; outline: as §1
# [6] = Total drug recovery in healthy human at 250 mg, po administered as single dose; conditions: in vivo, read-out: Drug recovery; outline: as §1
# [7] = Drug recovery in healthy human feces at 250 mg, po administered as single dose after 0 to 168 hrs; conditions: read-out: Drug recovery; outline: as §1
# Plasma [8] = test: Drug metabolism in healthy human plasma assessed as (E)-5-(4-(3-chloro-4-(3-fluorobenzyloxy)phenylamino)quinazolin-6-yl)furan-2-carbaldehyde oxime formation at 250 mg, po administered as single dose by LC-MS/MS method; conditions: in vivo
# Outline: (§2)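 Pooled plasma from subjects given a single 250 mg oral [14C] suspension was extracted (>90% recovery) and run on a C18 HPLC column at 45 °C. Positive-ion ESI single-quadrupole LC/MS used full scan m/z 100 to 900, with UV at 277 nm. Faeces were extracted with ethanol:acetonitrile:sample (3:3:1) for radio-HPLC profiling with off-line LSC fractions and nanoelectrospray MS.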
# [9] = Drug recovery in healthy human feces at 250 mg, po administered as single dose after 0 to 24 hrs; conditions: read-out: Drug recovery; outline: as §1
# [10] = Drug recovery in healthy human urine at 250 mg, po administered as single dose after 0 to 72 hrs; conditions: read-out: Drug recovery; outline: as §1
# [11] = Drug recovery in healthy human feces at 250 mg, po administered as single dose after 0 to 48 hrs; conditions: read-out: Drug recovery; outline: as §1
# Homo sapiens = test: Total drug recovery in healthy human at 250 mg, po administered as single dose after 0 to 168 hrs; conditions: in vivo; outline: as §1
# [12] = Drug recovery in healthy human feces at 250 mg, po administered as single dose after 0 to 96 hrs; conditions: read-out: Drug recovery; outline: as §1
# [13] = Drug recovery in healthy female human feces at 250 mg, po administered as single dose; conditions: read-out: Drug recovery; outline: as §1
# [14] = Drug recovery in healthy human feces at 250 mg, po administered as single dose after 0 to 120 hrs; conditions: read-out: Drug recovery; outline: as §1
# [15] = Drug recovery in healthy human urine at 250 mg, po administered as single dose after 0 to 168 hrs; conditions: read-out: Drug recovery; outline: as §1
# [16] = Drug recovery in healthy human urine at 250 mg, po administered as single dose after 0 to 120 hrs; conditions: read-out: Drug recovery; outline: as §1
# [17] = Total drug recovery in healthy male human at 250 mg, po administered as single dose; conditions: in vivo, read-out: Drug recovery; outline: as §1
# Plasma [18] = test: Drug metabolism in healthy human plasma assessed as N-(3-chloro-4-(3-fluorobenzyloxy)phenyl)-6-(5-((hydroxy(2-(methylsulfonyl)ethyl)amino)methyl)furan-2-yl)quinazolin-4-amine formation at 250 mg, po administered as single dose by LC-MS/MS method; conditions: in vivo; outline: as §2
# Plasma [19] = test: Drug metabolism in healthy human plasma assessed as 4-(3-chloro-4-hydroxyphenylamino)-6-(5-((2-(methylsulfonyl)ethylamino)methyl)furan-2-yl)quinazolin-2-ol formation at 250 mg, po administered as single dose by LC-MS/MS method; conditions: in vivo; outline: as §2
# [20] = Drug recovery in healthy human urine at 250 mg, po administered as single dose; conditions: read-out: Drug recovery; outline: as §1
# Plasma [21] = test: Drug metabolism in healthy human plasma assessed as 1-(5-(4-(3-chloro-4-(3-fluorobenzyloxy)phenylamino)quinazolin-6-yl)furan-2-yl)-N-(2-(methylsulfonyl)ethylidene)methanamine oxide formation at 250 mg, po administered as single dose by LC-MS/MS method; conditions: in vivo; outline: as §2
# Plasma [22] = test: Drug metabolism in healthy human plasma assessed as 2-chloro-4-(6-(5-((2-(methylsulfonyl)ethylamino)methyl)furan-2-yl)quinazolin-4-ylamino)phenol formation at 250 mg, po administered as single dose by LC-MS/MS method; conditions: in vivo; outline: as §2
# Plasma [23] = test: Drug metabolism in healthy human plasma assessed as N-((5-(4-(3-chloro-4-(3-fluorobenzyloxy)phenylamino)quinazolin-6-yl)furan-2-yl)methylene)-2-(methylsulfonyl)ethanamine oxide formation at 250 mg, po administered as single dose by LC-MS/MS method; conditions: in vivo; outline: as §2
# Plasma [24] = test: Drug metabolism in healthy human plasma assessed as 5-(4-(3-chloro-4-(3-fluorobenzyloxy)phenylamino)quinazolin-6-yl)furan-2-carboxylic acid formation at 250 mg, po administered as single dose by LC-MS/MS method; conditions: in vivo; outline: as §2
# [25] = Drug recovery in healthy male human feces at 250 mg, po administered as single dose; conditions: read-out: Drug recovery; outline: as §1
# [26] = Drug recovery in healthy male human urine at 250 mg, po administered as single dose; conditions: read-out: Drug recovery; outline: as §1
# [27] = Drug recovery in healthy human urine at 250 mg, po administered as single dose after 0 to 24 hrs; conditions: read-out: Drug recovery; outline: as §1
# [28] = Drug metabolism in healthy human feces assessed as 6-(5-(aminomethyl)furan-2-yl)-N-(3-chloro-4-(3-fluorobenzyloxy)phenyl)quinazolin-4-amine formation at 250 mg, po administered as single dose by LC-MS/MS method; conditions: in vivo; outline: as §2
# [29] = Drug recovery in healthy female human urine at 250 mg, po administered as single dose; conditions: read-out: Drug recovery; outline: as §1
# Plasma [30] = test: Drug metabolism in healthy human plasma assessed as 5-(4-(3-chloro-4-(3-fluorobenzyloxy)phenylamino)quinazolin-6-yl)furan-2-carbaldehyde formation at 250 mg, po administered as single dose by LC-MS/MS method; conditions: in vivo; outline: as §2
# Plasma [31] = test: Drug metabolism in healthy human plasma assessed as (Z)-5-(4-(3-chloro-4-(3-fluorobenzyloxy)phenylamino)quinazolin-6-yl)furan-2-carbaldehyde oxime formation at 250 mg, po administered as single dose by LC-MS/MS method; conditions: in vivo; outline: as §2
# [32] = Drug recovery in healthy human urine at 250 mg, po administered as single dose after 0 to 96 hrs; conditions: read-out: Drug recovery; outline: as §1
# Plasma [33] = test: Drug recovery in healthy human plasma at 250 mg, po administered as single dose; conditions: in vivo
# [34] = Drug recovery in healthy human feces at 250 mg, po administered as single dose after 0 to 144 hrs; conditions: read-out: Drug recovery; outline: as §1
# [35] = Drug recovery in healthy human feces at 250 mg, po administered as single dose after 0 to 72 hrs; conditions: read-out: Drug recovery; outline: as §1
# [36] = Drug level in healthy human feces at 250 mg, po administered as single dose by LC-MS/MS method; conditions: read-out: Drug uptake
compound,measurement,setting,value
O=C(O)c1ccc(-c2ccc3ncnc(Nc4ccc(OCc5cccc(F)c5)c(Cl)c4)c3c2)o1,Drug uptake,[1],14%
same,Drug metabolism,Plasma [2],metabolite_detected
CS(=O)(=O)CC[n+]1cc([O-])ccc1-c1ccc2ncnc(Nc3ccc(OCc4cccc(F)c4)c(Cl)c3)c2c1,Drug metabolism,[1],metabolite_detected
CS(=O)(=O)CCNCc1ccc(-c2ccc3ncn[14c](Nc4ccc(OCc5cccc(F)c5)c(Cl)c4)c3c2)o1.Cc1ccc(S(=O)(=O)O)cc1.O,dose excreted,[3],91.5%
same,dose excreted,[4],1.16%
same,dose excreted,[5],1.16%
same,dose excreted,[6],93%
same,dose excreted,[7],91.8%
same,Drug metabolism,Plasma [8],metabolite_detected
same,dose excreted,[9],10.5%
same,dose excreted,[10],1.16%
same,dose excreted,[11],45.3%
same,Drug recovery,Homo sapiens,93.1%
same,dose excreted,[12],78.4%
same,dose excreted,[13],89.9%
same,dose excreted,[14],90.8%
same,dose excreted,[15],1.16%
same,dose excreted,[16],1.16%
same,dose excreted,[17],94.6%
same,Drug metabolism,Plasma [18],metabolite_detected
same,Drug metabolism,Plasma [19],metabolite_not_detected
same,dose excreted,[20],1.15%
same,Drug metabolism,Plasma [21],metabolite_detected
same,Drug metabolism,Plasma [22],metabolite_not_detected
same,Drug metabolism,Plasma [23],metabolite_detected
same,Drug metabolism,Plasma [24],metabolite_detected
same,dose excreted,[25],93.6%
same,dose excreted,[26],1%
same,dose excreted,[27],1.01%
same,Drug metabolism,[28],metabolite_detected
same,dose excreted,[29],1.3%
same,Drug metabolism,Plasma [30],metabolite_detected
same,Drug metabolism,Plasma [31],metabolite_detected
same,dose excreted,[32],1.16%
same,Drug recovery,Plasma [33],> 90%
same,dose excreted,[34],91.4%
same,dose excreted,[35],74.9%
same,dose excreted,[36],27%
CS(=O)(=O)CCNCc1ccc(-c2ccc3ncnc(Nc4ccc(O)c(Cl)c4)c3c2)o1,Drug uptake,[1],3.9%
Oc1ccc(-c2ccc3ncnc(Nc4ccc(OCc5cccc(F)c5)c(Cl)c4)c3c2)nc1,Drug uptake,[1],6.3%
CS(=O)(=O)CCN(O)Cc1ccc(-c2ccc3ncnc(Nc4ccc(OCc5cccc(F)c5)c(Cl)c4)c3c2)o1,Drug metabolism,Plasma [2],metabolite_detected
O/N=C/c1ccc(-c2ccc3ncnc(Nc4ccc(OCc5cccc(F)c5)c(Cl)c4)c3c2)o1,Drug metabolism,Plasma [2],metabolite_detected
CS(=O)(=O)CCNCc1ccc(-c2ccc3nc(O)nc(Nc4ccc(O)c(Cl)c4)c3c2)o1,Drug uptake,[1],3.3%
NCc1ccc(-c2ccc3ncnc(Nc4ccc(OCc5cccc(F)c5)c(Cl)c4)c3c2)o1,Drug metabolism,[1],metabolite_detected
CS(=O)(=O)CC/[N+]([O-])=C/c1ccc(-c2ccc3ncnc(Nc4ccc(OCc5cccc(F)c5)c(Cl)c4)c3c2)o1,Drug metabolism,Plasma [2],metabolite_detected
CS(=O)(=O)C/C=[N+](/[O-])Cc1ccc(-c2ccc3ncnc(Nc4ccc(OCc5cccc(F)c5)c(Cl)c4)c3c2)o1,Drug metabolism,Plasma [2],metabolite_detected
O/N=C\c1ccc(-c2ccc3ncnc(Nc4ccc(OCc5cccc(F)c5)c(Cl)c4)c3c2)o1,Drug metabolism,Plasma [2],metabolite_detected
O=Cc1ccc(-c2ccc3ncnc(Nc4ccc(OCc5cccc(F)c5)c(Cl)c4)c3c2)o1,Drug metabolism,Plasma [2],metabolite_detected
